Laboratory results taken from ChEMBL document CHEMBL4138179, “Design, synthesis and cytotoxic activity of N-Modified oleanolic saponins bearing A glucosamine” (Eur J Med Chem, 2018).

Legend:
Format in all cases: functional, cell-based
PC-3 = assay: Cytotoxicity against human PC3 cells assessed as cell growth inhibition after 48 hrs by MTT assay; conditions: PC-3, 48 h
Procedure, shortened: (§1)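 Cells from ATCC; HL-60 grown in IMDM, PC-3 in RPMI 1640, HT29 in DMEM, each with 10% FBS and penicillin/streptomycin, 37 °C, 5% CO2. Cells incubated without or with compound at the indicated concentrations and times. Mitochondrial MTT reduction read at 570 nm on a plate reader. IC50 given as mean ± SD of at least three independent experiments.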

HL-60 = assay: Cytotoxicity against human HL60 cells assessed as cell growth inhibition after 48 hrs by MTT assay; conditions: HL-60, 48 h; procedure, shortened: as §1
HT-29 = assay: Cytotoxicity against human HT-29 cells assessed as cell growth inhibition after 48 hrs by MTT assay; conditions: HT-29, 48 h; procedure, shortened: as §1

Row | SMILES | IC50 (PC-3) [µM] | IC50 (HL-60) [µM] | IC50 (HT-29) [µM]
1 | CCCCCCCCOC(=O)N[C@H]1[C@H](O[C@H]2CC[C@]3(C)[C@H]4CC=C5[C@@H]6CC(C)(C)CC[C@]6(C(=O)O)CC[C@@]5(C)[C@]4(C)CC[C@H]3C2(C)C)O[C@H](CO)[C@@H](O)[C@@H]1O | 15.4 | 1.42 | 20.3
2 | CC1(C)CC[C@]2(C(=O)O)CC[C@]3(C)C(=CC[C@@H]4[C@@]5(C)CC[C@H](O[C@@H]6O[C@H](CO)[C@@H](O)[C@H](O)[C@H]6N)C(C)(C)[C@@H]5CC[C@]43C)[C@@H]2C1 | 25 | 2.65 | > 30
3 | CCCCCOC(=O)N[C@H]1[C@H](O[C@H]2CC[C@]3(C)[C@H]4CC=C5[C@@H]6CC(C)(C)CC[C@]6(C(=O)O)CC[C@@]5(C)[C@]4(C)CC[C@H]3C2(C)C)O[C@H](CO)[C@@H](O)[C@@H]1O | > 30 | 1.46 | > 30
4 | CCCCCC(=O)N[C@H]1[C@H](O[C@H]2CC[C@]3(C)[C@H]4CC=C5[C@@H]6CC(C)(C)CC[C@]6(C(=O)O)CC[C@@]5(C)[C@]4(C)CC[C@H]3C2(C)C)O[C@H](CO)[C@@H](O)[C@@H]1O | > 30 | 5.82 | > 30
5 | CCCCCCC(=O)N[C@H]1[C@H](O[C@H]2CC[C@]3(C)[C@H]4CC=C5[C@@H]6CC(C)(C)CC[C@]6(C(=O)O)CC[C@@]5(C)[C@]4(C)CC[C@H]3C2(C)C)O[C@H](CO)[C@H](O)[C@@H]1O | > 30 | 2.69 | > 30
6 | CCCCC(=O)N[C@H]1[C@H](O[C@H]2CC[C@]3(C)[C@H]4CC=C5[C@@H]6CC(C)(C)CC[C@]6(C(=O)O)CC[C@@]5(C)[C@]4(C)CC[C@H]3C2(C)C)O[C@H](CO)[C@@H](O)[C@@H]1O | 24 | 10.6 | 21.7
7 | CCOC(=O)N[C@H]1[C@H](O[C@H]2CC[C@]3(C)[C@H]4CC=C5[C@@H]6CC(C)(C)CC[C@]6(C(=O)O)CC[C@@]5(C)[C@]4(C)CC[C@H]3C2(C)C)O[C@H](CO)[C@@H](O)[C@@H]1O | > 30 | 12.5 | > 30
8 | CCCCCCCCCCCCCCCCCC(=O)N[C@H]1[C@H](O[C@H]2CC[C@]3(C)[C@H]4CC=C5[C@@H]6CC(C)(C)CC[C@]6(C(=O)O)CC[C@@]5(C)[C@]4(C)CC[C@H]3C2(C)C)O[C@H](CO)[C@@H](O)[C@@H]1O | > 30 | > 30 | > 30
9 | CCCCCCCCCC(=O)N[C@H]1[C@H](O[C@H]2CC[C@]3(C)[C@H]4CC=C5[C@@H]6CC(C)(C)CC[C@]6(C(=O)O)CC[C@@]5(C)[C@]4(C)CC[C@H]3C2(C)C)O[C@H](CO)[C@@H](O)[C@@H]1O | > 30 | 1.4 | > 30
10 | CCC(=O)N[C@H]1[C@H](O[C@H]2CC[C@]3(C)[C@H]4CC=C5[C@@H]6CC(C)(C)CC[C@]6(C(=O)O)CC[C@@]5(C)[C@]4(C)CC[C@H]3C2(C)C)O[C@H](CO)[C@@H](O)[C@@H]1O | 11.9 | 6.83 | 16.4
11 | CCCC(=O)N[C@H]1[C@H](O[C@H]2CC[C@]3(C)[C@H]4CC=C5[C@@H]6CC(C)(C)CC[C@]6(C(=O)O)CC[C@@]5(C)[C@]4(C)CC[C@H]3C2(C)C)O[C@H](CO)[C@@H](O)[C@@H]1O | > 30 | 2.48 | > 30
12 | CCCOC(=O)N[C@H]1[C@H](O[C@H]2CC[C@]3(C)[C@H]4CC=C5[C@@H]6CC(C)(C)CC[C@]6(C(=O)O)CC[C@@]5(C)[C@]4(C)CC[C@H]3C2(C)C)O[C@H](CO)[C@@H](O)[C@@H]1O | > 30 | 21.5 | > 30
13 | CC[C@]1(O)C[C@H]2CN(CCc3c([nH]c4ccccc34)[C@@](C(=O)OC)(c3cc4c(cc3OC)N(C=O)[C@H]3[C@@](O)(C(=O)OC)[C@H](OC(C)=O)[C@]5(CC)C=CCN6CC[C@]43[C@@H]65)C2)C1 [VINCRISTINE] | > 0.025 | 0.0018 | –
